These compounds were tested on SF-295 (assay: Growth inhibition of human SF-295 cells assessed as cell growth at 10 uM incubated for 48 hrs by sulforhodamine B assay relative to control). Conditions: read-out: Activity.
Assay type: functional
Outline: (§1)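 Run by the NCI Developmental Therapeutics Program as part of its 60-line human tumour panel. Each compound tested at a single 10 µM dose. Growth expressed as % relative to untreated control cells (100%).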

SMILES	growth at 10 µM
CCc1ccccc1NC(=O)c1sc2nc3c(cc2c1N)C(=O)CCC3	-3.21%

What follows are compounds tested on MOLT-4 (assay: Growth inhibition of human MOLT-4 cells assessed as cell growth at 10 uM incubated for 48 hrs by sulforhodamine B assay relative to control). Conditions: read-out: Activity.
Assay type: functional
Outline: (§2)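 Submitted to the NCI Developmental Therapeutics Program for the NCI60 human tumour cell line panel. First screen at a single 10 µM concentration. Read-out is growth relative to untreated control cells set at 100%.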

SMILES	growth at 10 µM
CCc1ccccc1NC(=O)c1sc2nc3c(cc2c1N)C(=O)CCC3	24.4%

Each compound was assayed on NCI-H460 (assay: Growth inhibition of human NCI-H460 cells assessed as cell growth at 10 uM incubated for 48 hrs by sulforhodamine B assay relative to control). Conditions: read-out: Activity.
Assay type: functional
Outline: as §2

SMILES	growth at 10 µM
CCc1ccccc1NC(=O)c1sc2nc3c(cc2c1N)C(=O)CCC3	6.42%

These compounds were tested on A549 (assay: Growth inhibition of human A549/ATCC cells assessed as cell growth at 10 uM incubated for 48 hrs by sulforhodamine B assay relative to control). Conditions: read-out: Activity.
Assay type: functional
Outline: (§3)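 NCI Developmental Therapeutics Program NCI60 panel. Compounds that were active in the 10 µM one-dose screen went on to dose–response testing. Growth at each concentration is expressed relative to untreated control (100%). GI50 (concentration giving 50% of maximal inhibition of proliferation) and TGI (concentration giving total growth inhibition) were derived from the curves.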

SMILES	growth at 10 µM
CCc1ccccc1NC(=O)c1sc2nc3c(cc2c1N)C(=O)CCC3	21.5%

Each compound was assayed on OVCAR-3 (assay: Growth inhibition of human OVCAR-3 cells assessed as cell growth at 10 uM incubated for 48 hrs by sulforhodamine B assay relative to control). Conditions: read-out: Activity.
Assay type: functional
Outline: as §1

SMILES	growth at 10 µM
CCc1ccccc1NC(=O)c1sc2nc3c(cc2c1N)C(=O)CCC3	-12.7%

The compounds below were run on NCI-H226 (assay: Growth inhibition of human NCI-H226 cells assessed as cell growth at 10 uM incubated for 48 hrs by sulforhodamine B assay relative to control). Conditions: read-out: Activity.
Assay type: functional
Outline: as §2

SMILES	growth at 10 µM
CCc1ccccc1NC(=O)c1sc2nc3c(cc2c1N)C(=O)CCC3	64%

What follows are compounds tested on A498 (assay: Growth inhibition of human A498 cells assessed as cell growth at 10 uM incubated for 48 hrs by sulforhodamine B assay relative to control). Conditions: read-out: Activity.
Assay type: functional
Outline: as §3

SMILES	growth at 10 µM
CCc1ccccc1NC(=O)c1sc2nc3c(cc2c1N)C(=O)CCC3	-9.7%

The compounds below were run on HOP-62 (assay: Growth inhibition of human HOP-62 cells assessed as cell growth at 10 uM incubated for 48 hrs by sulforhodamine B assay relative to control). Conditions: read-out: Activity.
Assay type: functional
Outline: as §2

SMILES	growth at 10 µM
CCc1ccccc1NC(=O)c1sc2nc3c(cc2c1N)C(=O)CCC3	35.5%

These compounds were tested on CCRF-CEM (assay: Growth inhibition of human CCRF-CEM cells assessed as cell growth at 10 uM incubated for 48 hrs by sulforhodamine B assay relative to control). Conditions: read-out: Activity.
Assay type: functional
Outline: as §3

SMILES	growth at 10 µM
CCc1ccccc1NC(=O)c1sc2nc3c(cc2c1N)C(=O)CCC3	4%

Each compound was assayed on UACC-257 (assay: Growth inhibition of human UACC-257 cells assessed as cell growth at 10 uM incubated for 48 hrs by sulforhodamine B assay relative to control). Conditions: read-out: Activity.
Assay type: functional
Outline: as §1

SMILES	growth at 10 µM
CCc1ccccc1NC(=O)c1sc2nc3c(cc2c1N)C(=O)CCC3	60%

Each compound was assayed on MDA-MB-468 (assay: Growth inhibition of human MDA-MB-468 cells assessed as cell growth at 10 uM incubated for 48 hrs by sulforhodamine B assay relative to control). Conditions: read-out: Activity.
Assay type: functional
Outline: as §2

SMILES	growth at 10 µM
CCc1ccccc1NC(=O)c1sc2nc3c(cc2c1N)C(=O)CCC3	14%

What follows are compounds tested on HCT-15 (assay: Growth inhibition of human HCT-15 cells assessed as cell growth at 10 uM incubated for 48 hrs by sulforhodamine B assay relative to control). Conditions: read-out: Activity.
Assay type: functional
Outline: as §2

SMILES	growth at 10 µM
CCc1ccccc1NC(=O)c1sc2nc3c(cc2c1N)C(=O)CCC3	29%

Each compound was assayed on HL-60(TB) (assay: Growth inhibition of human HL-60(TB) cells assessed as cell growth at 10 uM incubated for 48 hrs by sulforhodamine B assay relative to control). Conditions: read-out: Activity.
Assay type: functional
Outline: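 Screened by the NCI Developmental Therapeutics Program on its panel of 60 human tumour cell lines. Compounds were first tested at a single 10 µM dose, and compounds active there went to dose-response curves. Growth is expressed relative to untreated control (100%). GI50 (50% of maximal proliferation inhibition) and TGI (total growth inhibition) were derived from the dose-response data.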

SMILES	growth at 10 µM
CCc1ccccc1NC(=O)c1sc2nc3c(cc2c1N)C(=O)CCC3	-10.3%

The compounds below were run on NCI-H322M (assay: Growth inhibition of human NCI-H322M cells assessed as cell growth at 10 uM incubated for 48 hrs by sulforhodamine B assay relative to control). Conditions: read-out: Activity.
Assay type: functional
Outline: as §2

SMILES	growth at 10 µM
CCc1ccccc1NC(=O)c1sc2nc3c(cc2c1N)C(=O)CCC3	46.3%

Each compound was assayed on SF-539 (assay: Growth inhibition of human SF-539 cells assessed as cell growth at 10 uM incubated for 48 hrs by sulforhodamine B assay relative to control). Conditions: read-out: Activity.
Assay type: functional
Outline: as §1

SMILES	growth at 10 µM
CCc1ccccc1NC(=O)c1sc2nc3c(cc2c1N)C(=O)CCC3	-17%

These compounds were tested on MDA-MB-435 (assay: Growth inhibition of human MDA-MB-435 cells assessed as cell growth at 10 uM incubated for 48 hrs by sulforhodamine B assay relative to control). Conditions: read-out: Activity.
Assay type: functional
Outline: as §2

SMILES	growth at 10 µM
CCc1ccccc1NC(=O)c1sc2nc3c(cc2c1N)C(=O)CCC3	-56.6%

What follows are compounds tested on SN12C (assay: Growth inhibition of human SN12C cells assessed as cell growth at 10 uM incubated for 48 hrs by sulforhodamine B assay relative to control). Conditions: read-out: Activity.
Assay type: functional
Outline: as §1

SMILES	growth at 10 µM
CCc1ccccc1NC(=O)c1sc2nc3c(cc2c1N)C(=O)CCC3	40%

What follows are compounds tested on RXF 393 (assay: Growth inhibition of human RXF 393 cells assessed as cell growth at 10 uM incubated for 48 hrs by sulforhodamine B assay relative to control). Conditions: read-out: Activity.
Assay type: functional
Outline: as §1

SMILES	growth at 10 µM
CCc1ccccc1NC(=O)c1sc2nc3c(cc2c1N)C(=O)CCC3	-4%

What follows are compounds tested on NCI/ADR-RES (assay: Growth inhibition of human NCI/ADR-RES cells assessed as cell growth at 10 uM incubated for 48 hrs by sulforhodamine B assay relative to control). Conditions: read-out: Activity.
Assay type: functional
Outline: as §2

SMILES	growth at 10 µM
CCc1ccccc1NC(=O)c1sc2nc3c(cc2c1N)C(=O)CCC3	5%

The compounds below were run on M14 (assay: Growth inhibition of human M14 cells assessed as cell growth at 10 uM incubated for 48 hrs by sulforhodamine B assay relative to control). Conditions: read-out: Activity.
Assay type: functional
Outline: as §2

SMILES	growth at 10 µM
CCc1ccccc1NC(=O)c1sc2nc3c(cc2c1N)C(=O)CCC3	5%

What follows are compounds tested on SNB-75 (assay: Growth inhibition of human SNB-75 cells assessed as cell growth at 10 uM incubated for 48 hrs by sulforhodamine B assay relative to control). Conditions: read-out: Activity.
Assay type: functional
Outline: as §1

SMILES	growth at 10 µM
CCc1ccccc1NC(=O)c1sc2nc3c(cc2c1N)C(=O)CCC3	-15.4%

What follows are compounds tested on IGROV-1 (assay: Growth inhibition of human IGROV-1 cells assessed as cell growth at 10 uM incubated for 48 hrs by sulforhodamine B assay relative to control). Conditions: read-out: Activity.
Assay type: functional
Outline: as §2

SMILES	growth at 10 µM
CCc1ccccc1NC(=O)c1sc2nc3c(cc2c1N)C(=O)CCC3	33.3%

Each compound was assayed on Hs-578T (assay: Growth inhibition of human Hs-578T cells assessed as cell growth at 10 uM incubated for 48 hrs by sulforhodamine B assay relative to control). Conditions: read-out: Activity.
Assay type: functional
Outline: as §2

SMILES	growth at 10 µM
CCc1ccccc1NC(=O)c1sc2nc3c(cc2c1N)C(=O)CCC3	22.6%

The compounds below were run on HOP-92 (assay: Growth inhibition of human HOP-92 cells assessed as cell growth at 10 uM incubated for 48 hrs by sulforhodamine B assay relative to control). Conditions: read-out: Activity.
Assay type: functional
Outline: as §2

SMILES	growth at 10 µM
CCc1ccccc1NC(=O)c1sc2nc3c(cc2c1N)C(=O)CCC3	54%

The compounds below were run on SK-MEL-28 (assay: Growth inhibition of human SK-MEL-28 cells assessed as cell growth at 10 uM incubated for 48 hrs by sulforhodamine B assay relative to control). Conditions: read-out: Activity.
Assay type: functional
Outline: as §1

SMILES	growth at 10 µM
CCc1ccccc1NC(=O)c1sc2nc3c(cc2c1N)C(=O)CCC3	43.7%

The compounds below were run on U-251 (assay: Growth inhibition of human U-251 cells assessed as cell growth at 10 uM incubated for 48 hrs by sulforhodamine B assay relative to control). Conditions: read-out: Activity.
Assay type: functional
Outline: as §1

SMILES	growth at 10 µM
CCc1ccccc1NC(=O)c1sc2nc3c(cc2c1N)C(=O)CCC3	13%

These compounds were tested on HCT-116 (assay: Growth inhibition of human HCT-116 cells assessed as cell growth at 10 uM incubated for 48 hrs by sulforhodamine B assay relative to control). Conditions: read-out: Activity.
Assay type: functional
Outline: as §2

SMILES	growth at 10 µM
CCc1ccccc1NC(=O)c1sc2nc3c(cc2c1N)C(=O)CCC3	24%

Each compound was assayed on OVCAR-5 (assay: Growth inhibition of human OVCAR-5 cells assessed as cell growth at 10 uM incubated for 48 hrs by sulforhodamine B assay relative to control). Conditions: read-out: Activity.
Assay type: functional
Outline: as §1

SMILES	growth at 10 µM
CCc1ccccc1NC(=O)c1sc2nc3c(cc2c1N)C(=O)CCC3	22%

The compounds below were run on SK-MEL-5 (assay: Growth inhibition of human SK-MEL-5 cells assessed as cell growth at 10 uM incubated for 48 hrs by sulforhodamine B assay relative to control). Conditions: read-out: Activity.
Assay type: functional
Outline: as §1

SMILES	growth at 10 µM
CCc1ccccc1NC(=O)c1sc2nc3c(cc2c1N)C(=O)CCC3	17%

What follows are compounds tested on KM12 (assay: Growth inhibition of human KM12 cells assessed as cell growth at 10 uM incubated for 48 hrs by sulforhodamine B assay relative to control). Conditions: read-out: Activity.
Assay type: functional
Outline: as §2

SMILES	growth at 10 µM
CCc1ccccc1NC(=O)c1sc2nc3c(cc2c1N)C(=O)CCC3	21%

These compounds were tested on Malme-3M (assay: Growth inhibition of human Malme-3M cells assessed as cell growth at 10 uM incubated for 48 hrs by sulforhodamine B assay relative to control). Conditions: read-out: Activity.
Assay type: functional
Outline: as §2

SMILES	growth at 10 µM
CCc1ccccc1NC(=O)c1sc2nc3c(cc2c1N)C(=O)CCC3	60.8%

Each compound was assayed on UO-31 (assay: Growth inhibition of human UO-31 cells assessed as cell growth at 10 uM incubated for 48 hrs by sulforhodamine B assay relative to control). Conditions: read-out: Activity.
Assay type: functional
Outline: as §1

SMILES	growth at 10 µM
CCc1ccccc1NC(=O)c1sc2nc3c(cc2c1N)C(=O)CCC3	44.5%

Source: ChEMBL document CHEMBL4715736, “Identification of anticancer agents based on the thieno[2,3-b]pyridine and 1H-pyrazole molecular scaffolds” (2016)
